ChEMBL document CHEMBL1134841, “Antimalarial alkoxylated and hydroxylated chalcones [corrected]: structure-activity relationship analysis” (J Med Chem, 2001)

Experiments:
[1] = Ratio of average life span of compound-treated mice (100 mg/kg, ip, 3 days) to that of mice treated with chloroquine (T/C-CQ); format: functional
How it was run: (§1)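 Swiss albino mice (male, 4 weeks, ~25 g) inoculated ip with 10^7 P. berghei ANKA parasitized erythrocytes (day 0). Test compound 100 mg/kg/day ip in DMSO, days 1–3, three mice per compound. Control infected groups: DMSO or 4'-butoxy-2,4-dimethoxychalcone (100 mg/kg in DMSO, ip, days 1–3), or chloroquine (52 mg/kg ip in 0.5% Tween buffer pH 7.4, day 1). Survival followed; ratio of mean life spans.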

[2] = system: Mus musculus; test: Ratio of average life span of compound-treated mice (100 mg/kg, ip, 3 days) to that of mice treated with 4''-butoxy-2,4-dimethoxychalcone (comp.41); format: functional; how it was run: as §1
[3] = system: Mus musculus; test: Ratio of average life span of compound-treated mice (100 mg/kg, ip, 3 days) to that of mice receiving DMSO (T/C-untreated); format: functional; how it was run: as §1
[4] = system: Plasmodium falciparum; test: Inhibition of [3H]hypoxanthine incorporation in Plasmodium falciparum K1; format: functional, organism-based; details: Plasmodium falciparum, 48 h
How it was run: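 K1 (chloroquine-resistant) parasites cultured in RPMI-1640 with 5% sodium bicarbonate and 10% type O human serum. DMSO stocks were serially diluted 10-fold in medium, covering a 10^6-fold range. Infected erythrocytes at 1–2% parasitemia and 1.5% hematocrit were incubated at 37 °C in a candle jar for 24 h. [3H]hypoxanthine was then added for a further 24 h, cells harvested and scintillation counted. IC50 from nonlinear logistic fit versus untreated control.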

SMILES: O=C(/C=C/c1ccc2ccccc2c1)c1ccc(O)cc1O
- T/C-CQ [1]: 1.05
- T/C 41 [2]: 1.2
- T/C untreated [3]: 1.91
- IC50 [4]: 20 µM

SMILES: COc1ccc(C(=O)/C=C/c2ccc(C(F)(F)F)cc2)c(OC)c1OC
- T/C-CQ [1]: 0.74
- T/C 41 [2]: 1.46
- T/C untreated [3]: 1.46
- IC50 [4]: 3 µM

SMILES: CCCCOc1ccc(C(=O)/C=C/c2ccc(OC)cc2OC)cc1
- T/C-CQ [1]: 0.57
- T/C untreated [3]: 1.08
- IC50 [4]: 108 µM

SMILES: CN(C)c1ccc(/C=C/C(=O)c2ccc(O)cc2)cc1
- T/C-CQ [1]: 0.47
- T/C 41 [2]: 0.99
- T/C untreated [3]: 0.94
- IC50 [4]: 17.7 µM

SMILES: O=C(/C=C/c1ccc(F)cc1F)c1ccc(O)cc1O
- T/C-CQ [1]: 1.23
- T/C 41 [2]: 1.78
- T/C untreated [3]: 1.73
- IC50 [4]: 16 µM

SMILES: COc1ccc(/C=C/C(=O)c2ccc(OC)cc2OC)c(OC)c1
- T/C-CQ [1]: 0.5
- T/C 41 [2]: 0.98
- T/C untreated [3]: 0.98
- IC50 [4]: 2.1 µM

SMILES: COc1ccc(C(=O)/C=C/c2ccc(F)cc2)c(OC)c1OC
- T/C-CQ [1]: 0.69
- T/C 41 [2]: 1.37
- T/C untreated [3]: 1.37
- IC50 [4]: 9.5 µM

SMILES: COc1ccc(C(=O)/C=C/c2cnc3ccccc3c2)c(OC)c1OC
- T/C-CQ [1]: 0.96
- T/C 41 [2]: 1.91
- T/C untreated [3]: 1.91
- IC50 [4]: 2 µM

SMILES: COc1ccc(C(=O)/C=C/c2ccc(Cl)cc2Cl)c(OC)c1OC
- T/C-CQ [1]: 0.48
- T/C 41 [2]: 0.94
- T/C untreated [3]: 0.94
- IC50 [4]: 5.4 µM

SMILES: COc1ccc(C(=O)/C=C/c2ccc(C(F)(F)F)cc2)c(OC)c1
- T/C-CQ [1]: 0.84
- T/C 41 [2]: 1.67
- T/C untreated [3]: 1.67
- IC50 [4]: 5.9 µM

SMILES: O=C(/C=C/c1ccc(Cl)cc1)c1ccc(O)cc1O
- T/C-CQ [1]: 0.71
- T/C 41 [2]: 1.48
- T/C untreated [3]: 1.41
- IC50 [4]: 12.3 µM

SMILES: COc1ccc(C(=O)/C=C/c2ccc(Cl)c(Cl)c2)c(OC)c1OC
- T/C-CQ [1]: 0.8
- T/C 41 [2]: 1.53
- T/C untreated [3]: 1.47
- IC50 [4]: 14.5 µM

SMILES: COc1ccc(C(=O)/C=C/c2ccc(OC)cc2OC)cc1
- T/C-CQ [1]: 0.46
- T/C 41 [2]: 0.97
- T/C untreated [3]: 0.92
- IC50 [4]: 6.4 µM

SMILES: O=C(/C=C/c1ccc(Cl)c(Cl)c1)c1ccc(O)cc1
- T/C-CQ [1]: 0.71
- T/C 41 [2]: 0.81
- T/C untreated [3]: 1.28
- IC50 [4]: 18.4 µM

SMILES: O=C(/C=C/c1ccc(Cl)cc1Cl)c1ccc(O)cc1O
- T/C-CQ [1]: 0.94
- T/C 41 [2]: 1.36
- T/C untreated [3]: 1.32
- IC50 [4]: 68.5 µM

SMILES: COc1ccc(C(=O)/C=C/c2ccc(F)cc2)cc1
- T/C-CQ [1]: 1.22
- T/C 41 [2]: 1.83
- T/C untreated [3]: 2.2
- IC50 [4]: 14.4 µM

SMILES: O=C(/C=C/c1ccccn1)c1ccc(O)cc1O
- T/C-CQ [1]: 0.81
- T/C 41 [2]: 0.93
- T/C untreated [3]: 1.47
- IC50 [4]: 19.7 µM

SMILES: CCN(CC)CCCC(C)Nc1ccnc2cc(Cl)ccc12 (stereo unspecified) [CHLOROQUINE]
- T/C 41 [2]: 1.71
- T/C untreated [3]: 1.81

SMILES: COc1ccc(C(=O)/C=C/c2cnc3ccccc3c2)cc1
- T/C-CQ [1]: 0.49
- T/C 41 [2]: 1.03
- T/C untreated [3]: 0.98
- IC50 [4]: 4.8 µM

SMILES: CCc1ccc(/C=C/C(=O)c2ccc(OC)cc2OC)cc1
- T/C-CQ [1]: 1.18
- T/C 41 [2]: 2.33
- T/C untreated [3]: 2.33
- IC50 [4]: 2.4 µM

SMILES: COc1ccc(C(=O)/C=C/c2cnc3ccccc3c2)c(OC)c1
- T/C-CQ [1]: 0.65
- T/C 41 [2]: 1.29
- T/C untreated [3]: 1.29
- IC50 [4]: 2.2 µM

SMILES: COc1ccc(C(=O)/C=C/c2ccc(C)cc2)c(OC)c1OC
- IC50 [4]: 25.6 µM

SMILES: COc1ccc(C(=O)/C=C/c2ccnc3ccccc23)c(OC)c1
- IC50 [4]: 27 µM

SMILES: O=C(/C=C/c1cnc2ccccc2c1)c1ccc(O)cc1
- IC50 [4]: 41 µM

SMILES: Cc1cccc(/C=C/C(=O)c2ccc(O)cc2)c1
- IC50 [4]: 25.8 µM

SMILES: COc1ccc(C(=O)/C=C/c2cccc(Cl)c2)c(OC)c1OC
- IC50 [4]: 24.4 µM

SMILES: COc1ccc(/C=C/C(=O)c2ccc(OC)c(OC)c2OC)cc1
- IC50 [4]: 25 µM

SMILES: O=C(/C=C/c1ccccn1)c1ccc(O)cc1
- T/C-CQ [1]: 0.49
- T/C 41 [2]: 1.03
- T/C untreated [3]: 0.99
- IC50 [4]: 16.3 µM

SMILES: COc1ccc(C(=O)/C=C/c2ccc(-c3ccccc3)cc2)c(OC)c1OC
- IC50 [4]: 26.2 µM

SMILES: O=C(/C=C/c1ccccc1)c1ccc(O)cc1 [4'-HYDROXYCHALCONE]
- IC50 [4]: 29.6 µM

SMILES: COc1ccc(C(=O)/C=C/c2ccc(Br)cc2)c(OC)c1
- IC50 [4]: 542 µM

SMILES: COc1ccc(C(=O)/C=C/c2ccc(O)cc2)cc1
- T/C-CQ [1]: 0.7
- T/C 41 [2]: 1.47
- T/C untreated [3]: 1.41
- IC50 [4]: 7 µM

SMILES: COc1ccc(C(=O)/C=C/c2ccc(Cl)cc2Cl)cc1
- IC50 [4]: 16 µM

SMILES: O=C(/C=C/c1ccc(F)cc1)c1ccc(O)cc1
- IC50 [4]: 21.7 µM

SMILES: O=C(/C=C/c1ccc(C(F)(F)F)cc1)c1ccc(O)cc1
- IC50 [4]: 30.4 µM

SMILES: COc1ccc(C(=O)/C=C/c2ccc(C(F)(F)F)cc2)cc1
- IC50 [4]: 19 µM

SMILES: COc1ccc(C(=O)/C=C/c2ccc(Cl)cc2)c(OC)c1OC
- IC50 [4]: 14.5 µM

SMILES: O=C(/C=C/c1cnc2ccccc2c1)c1ccc(O)cc1O
- T/C-CQ [1]: 0.77
- T/C 41 [2]: 1.11
- T/C untreated [3]: 1.08
- IC50 [4]: 16.1 µM

SMILES: COc1ccc(C(=O)/C=C/c2ccc(F)cc2F)c(OC)c1
- T/C-CQ [1]: 0.52
- T/C 41 [2]: 1.04
- T/C untreated [3]: 1.04
- IC50 [4]: 6.2 µM

SMILES: COc1ccc(/C=C/C(=O)c2ccc(OC)c(OC)c2OC)c(OC)c1
- IC50 [4]: 16.5 µM

SMILES: O=C(/C=C/c1ccccc1Cl)c1ccc(O)cc1
- IC50 [4]: 61.7 µM

SMILES: CCOc1ccc(C(=O)/C=C/c2ccccc2)cc1
- IC50 [4]: 43 µM

SMILES: CCOc1ccc(C(=O)/C=C/c2ccc(F)cc2F)cc1
- IC50 [4]: 28.1 µM

SMILES: CCOc1ccc(C(=O)/C=C/c2ccc(C(F)(F)F)cc2)cc1
- IC50 [4]: 24 µM
